Measurements reported in ChEMBL document CHEMBL4346662, “Synthesis of novel 7-azaindole derivatives containing pyridin-3-ylmethyl dithiocarbamate moiety as potent PKM2 activators and PKM2 nucleus translocation inhibitors” (Eur J Med Chem, 2019).
The source made the active and inactive calls. No cut-off for these calls is given here.

Tests used:
Pyruvate kinase PKM [1] = target: T1, Pyruvate kinase PKM (Homo sapiens, UniProt P14618); assay: Activation of human recombinant His-tagged PKM2 expressed in Escherichia coli assessed as maximal activity using PEP as substrate measured at 30 sec between 3 and 6 mins in presence of […] by fluorescent pyruvate kinase-lactate dehydrogenase coupled assay relative to control
Procedure, shortened: (§1)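 Pyruvate kinase activity read by fluorescent pyruvate kinase–lactate dehydrogenase coupled assay; AC50 and maximal activation are means of at least two determinations.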
Target sequence in this assay (P14618 2-531 limits assumed): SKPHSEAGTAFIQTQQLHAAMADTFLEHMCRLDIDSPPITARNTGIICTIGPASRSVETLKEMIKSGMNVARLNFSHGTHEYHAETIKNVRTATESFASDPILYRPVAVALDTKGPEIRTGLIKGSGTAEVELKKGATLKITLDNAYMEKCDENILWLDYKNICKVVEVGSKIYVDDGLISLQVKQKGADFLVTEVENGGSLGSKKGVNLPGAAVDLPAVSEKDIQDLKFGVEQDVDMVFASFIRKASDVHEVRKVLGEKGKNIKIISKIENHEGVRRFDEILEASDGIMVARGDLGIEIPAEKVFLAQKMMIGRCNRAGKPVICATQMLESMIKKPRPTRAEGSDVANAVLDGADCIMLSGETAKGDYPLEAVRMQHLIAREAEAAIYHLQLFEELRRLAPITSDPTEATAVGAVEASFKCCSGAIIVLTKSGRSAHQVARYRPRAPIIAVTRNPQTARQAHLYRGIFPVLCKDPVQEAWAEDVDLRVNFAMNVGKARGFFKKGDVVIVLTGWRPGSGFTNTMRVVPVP

NCI-H1299 = assay: Antiproliferative activity against human H1299 cells assessed as reduction in cell growth incubated for 72 hrs by CellTiter-Glo assay; assay type: functional, cell-based; conditions: NCI-H1299, 72 h
Procedure, shortened: (§2)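 Cells (H1299 in RPMI 1640; HCT116 and A375 in DMEM; 10% FBS, 37 °C, 5% CO2) plated at 2000 per well, left 24 h, then exposed to ten concentrations or DMSO for 72 h. CellTiter-Glo added, 30 min at room temperature in dark, luminescence read. IC50 fitted from triplicate experiments.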

HCT-116 = assay: Antiproliferative activity against human HCT116 cells assessed as reduction in cell growth incubated for 72 hrs by CellTiter-Glo assay; assay type: functional, cell-based; conditions: HCT-116, 72 h; procedure, shortened: as §2
A-375 [2] = assay: Antiproliferative activity against human A375 cells assessed as reduction in cell growth incubated for 72 hrs by CellTiter-Glo assay; assay type: functional, cell-based; conditions: A-375, 72 h; procedure, shortened: as §2
Pyruvate kinase PKM [3] = target: T1, Pyruvate kinase PKM; assay: Activation of human recombinant His-tagged PKM2 expressed in Escherichia coli using PEP as substrate measured at 30 sec between 3 and 6 mins in presence of […] by fluorescent pyruvate kinase-lactate dehydrogenase coupled assay; procedure, shortened: as §1
Target sequence in this assay (P14618 whole entry): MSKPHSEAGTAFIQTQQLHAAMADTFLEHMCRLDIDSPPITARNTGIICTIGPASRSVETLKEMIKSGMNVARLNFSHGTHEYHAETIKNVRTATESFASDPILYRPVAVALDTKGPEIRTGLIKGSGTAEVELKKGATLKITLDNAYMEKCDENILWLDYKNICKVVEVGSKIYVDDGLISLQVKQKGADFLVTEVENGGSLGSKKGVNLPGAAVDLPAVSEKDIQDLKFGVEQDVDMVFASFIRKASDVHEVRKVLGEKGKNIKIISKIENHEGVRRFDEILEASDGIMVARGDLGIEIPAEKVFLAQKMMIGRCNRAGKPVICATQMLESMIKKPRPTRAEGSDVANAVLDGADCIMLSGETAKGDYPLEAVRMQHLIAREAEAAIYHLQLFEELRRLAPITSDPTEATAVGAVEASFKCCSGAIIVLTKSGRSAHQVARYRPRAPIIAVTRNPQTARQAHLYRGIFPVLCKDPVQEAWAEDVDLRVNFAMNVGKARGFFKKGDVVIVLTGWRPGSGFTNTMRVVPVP

[4] = Cytotoxicity against human HELF cells assessed as reduction in cell viability incubated for 72 hrs by CellTiter-Glo assay; assay type: cell-based
C2C12 = assay: Cytotoxicity against mouse C2C12 cells assessed as reduction in cell viability incubated for 72 hrs by CellTiter-Glo assay; assay type: cell-based; conditions: C2C12, 72 h
[5] = Cytotoxicity against mouse C2C12 cells assessed as reduction in cell viability at 20 uM incubated for 72 hrs by CellTiter-Glo assay relative to control; assay type: cell-based; conditions: read-out: INH
[6] = target: Serine/threonine-protein kinase B-raf (Homo sapiens) (UniProt P15056); assay: Inhibition of B-raf (unknown origin) at 10 uM
Procedure, shortened: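 B-raf tested by single-point binding at 10 μM.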

A-375 [7] = assay: Antitumor activity in human A375 cells xenografted in BALB/C mouse assessed as reduction in tumor volume at 50 mg/kg, po bid for 14 days measured on day 22; assay type: functional, organism-based
Procedure, shortened: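 Male BALB/c athymic nude mice, six weeks old, 18–20 g, inoculated subcutaneously with A375 cells (5×10^7 cells/mL in DMEM, 0.2 mL). At 100–300 mm³ (7 days), randomized, n = 6 per group, dosed orally bid for 14 days; vehicle 0.5% CMCNa. Tumor volume ((width)²×length/2) and body weight measured 2–3 times weekly; tumors excised and weighed at day 22.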

Homo sapiens = organism: Homo sapiens; assay: Inhibition of nuclear translocation of PKM2 in human A375 cells assessed as retardation of in nuclear accumulation of PKM2 at 1 to 4 uM incubated for 24 hrs by Hoechst staining-based immunofluorescent microscopic analysis; assay type: cell-based
Procedure, shortened: (§3)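 A375 cells seeded at 60% per well, grown 24 h at 37 °C, then treated with three concentrations, DMSO or NZT for 24 h (12 h in a separate run). Fixed 10 min in 3% PFA/0.1% glutaraldehyde, blocked overnight at 4 °C (3% BSA, 0.2% Triton X-100), stained with rabbit anti-PKM2 2 h, then secondary plus Hoechst 33258 1 h. Imaged on Operetta high content system; cytoplasmic fluorescence intensity quantified.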

Pyruvate kinase PKM [8] = target: T1, Pyruvate kinase PKM; assay: Inhibition of nuclear translocation of PKM2 in human A375 cells assessed as retardation of in nuclear accumulation of PKM2 at 1 to 4 uM incubated for 12 hrs by Hoechst staining-based immunofluorescent microscopic analysis; assay type: cell-based; procedure, shortened: as §3
Target sequence in this assay (P14618 2-531 limits assumed): as the sequence (P14618 2-531 limits assumed) above

A-375 [9] = assay: Induction of apoptosis in human A375 cells assessed as apoptotic cells at 1 to 4 uM incubated for 24 hrs by AnnexinV-FITC/propidium iodide staining-based flow cytometric analysis relative to control; assay type: functional, cell-based
Procedure, shortened: (§4)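 A375 cells seeded at 6×10^5 per well, grown 24 h, then given fresh medium with compound for 24 h. Harvested by trypsinization, washed twice in ice-cold PBS, stained with Annexin V-FITC/PI and analysed by flow cytometry. Annexin V+/PI− scored early, Annexin V+/PI+ late apoptotic, double-negative live.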

A-375 [10] = assay: Induction of autophagy in human A375 cells assessed as increase in LC3-1 to LC3-2 transition at 1 to 4 uM incubated for 24 hrs by immunoflourescence assay; assay type: functional, cell-based
Procedure, shortened: (§5)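 A375 cells seeded at 60% per well, then treated with compound or DMSO for 24 h. Fixed in 3% PFA/0.1% glutaraldehyde, blocked overnight at 4 °C, immunostained with rabbit anti-LC3B plus Hoechst 33258. High content imaging quantified cytoplasmic LC3B intensity and LC3B spot area.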

A-375 [11] = assay: Anti-migration activity against human A375 cells assessed as inhibition of cell migration speed incubated for 24 hrs; assay type: functional, cell-based
Procedure, shortened: (§6)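 A375 cells seeded at 60% per well, grown 24 h, then given six concentrations or DMSO. Migration speed and accumulated distance tracked in real time by live-cell high content imaging (Operetta) over 24 h. Data from triplicate experiments.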

A-375 [12] = assay: Inhibition of nuclear translocation of PKM2 in human A375 cells assessed as cell death of PKM2 at 4 uM incubated for 24 hrs by Hoechst staining-based fluorescent microscopic analysis; assay type: functional
A-375 [13] = assay: Anti-migration activity against human A375 cells assessed as inhibition of cell migration distance incubated for 24 hrs; assay type: functional, cell-based; procedure, shortened: as §6
[14] = Cytotoxicity against human HELF cells assessed as reduction in cell viability at 20 uM incubated for 72 hrs by CellTiter-Glo assay relative to control; assay type: cell-based; conditions: read-out: INH
A-375 [15] = assay: Cytotoxicity in human A375 cells assessed as reduction in cel viability at 4 uM incubated for 24 hrs; assay type: functional, cell-based
A-375 [16] = assay: Induction of autophagy in human A375 cells assessed as increase inLC3B spot area at 1 to 4 uM incubated for 24 hrs by immunoflourescence assay; assay type: functional, cell-based; procedure, shortened: as §5
A-375 [17] = assay: Induction of apoptosis in human A375 cells assessed as viable cells level at 1 uM incubated for 24 hrs by AnnexinV-FITC/propidium iodide staining-based flow cytometric analysis (reference value: 89.51%); assay type: functional; procedure, shortened: as §4
A-375 [18] = assay: Induction of apoptosis in human A375 cells assessed as early apoptotic cells level at 1 uM incubated for 24 hrs by AnnexinV-FITC/propidium iodide staining-based flow cytometric analysis (reference value: 2.89%); assay type: functional; procedure, shortened: as §4
A-375 [19] = assay: Induction of apoptosis in human A375 cells assessed as late apoptotic cells level at 1 uM incubated for 24 hrs by AnnexinV-FITC/propidium iodide staining-based flow cytometric analysis (reference value: 6.64%); assay type: functional; procedure, shortened: as §4
A-375 [20] = assay: Induction of apoptosis in human A375 cells assessed as necrotic cells level at 1 uM incubated for 24 hrs by AnnexinV-FITC/propidium iodide staining-based flow cytometric analysis (reference value: 0.96%); assay type: functional; procedure, shortened: as §4
A-375 [21] = assay: Induction of apoptosis in human A375 cells assessed as viable cells level at 2 uM incubated for 24 hrs by AnnexinV-FITC/propidium iodide staining-based flow cytometric analysis (reference value: 89.51%); assay type: functional; procedure, shortened: as §4
A-375 [22] = assay: Induction of apoptosis in human A375 cells assessed as early apoptotic cells level at 2 uM incubated for 24 hrs by AnnexinV-FITC/propidium iodide staining-based flow cytometric analysis (reference value: 2.89%); assay type: functional; procedure, shortened: as §4
A-375 [23] = assay: Induction of apoptosis in human A375 cells assessed as late apoptotic cells level at 2 uM incubated for 24 hrs by AnnexinV-FITC/propidium iodide staining-based flow cytometric analysis (reference value: 6.64%); assay type: functional; procedure, shortened: as §4
A-375 [24] = assay: Induction of apoptosis in human A375 cells assessed as necrotic cells level at 2 uM incubated for 24 hrs by AnnexinV-FITC/propidium iodide staining-based flow cytometric analysis (reference value: 0.96%); assay type: functional; procedure, shortened: as §4
A-375 [25] = assay: Induction of apoptosis in human A375 cells assessed as viable cells level at 4 uM incubated for 24 hrs by AnnexinV-FITC/propidium iodide staining-based flow cytometric analysis (reference value: 89.51%); assay type: functional; procedure, shortened: as §4
A-375 [26] = assay: Induction of apoptosis in human A375 cells assessed as early apoptotic cells level at 4 uM incubated for 24 hrs by AnnexinV-FITC/propidium iodide staining-based flow cytometric analysis (reference value: 2.89%); assay type: functional; procedure, shortened: as §4
A-375 [27] = assay: Induction of apoptosis in human A375 cells assessed as late apoptotic cells level at 4 uM incubated for 24 hrs by AnnexinV-FITC/propidium iodide staining-based flow cytometric analysis (reference value: 6.64%); assay type: functional; procedure, shortened: as §4
A-375 [28] = assay: Induction of apoptosis in human A375 cells assessed as necrotic cells level at 4 uM incubated for 24 hrs by AnnexinV-FITC/propidium iodide staining-based flow cytometric analysis (reference value: 0.96%); assay type: functional; procedure, shortened: as §4
[29] = Toxicity in BALB/C mouse xenografted with human A375 cells assessed as reduction in body weight at 50 mg/kg, po bid for 14 days measured on day 22; conditions: in vivo, 336 h

Chain of Serine/threonine-protein kinase B-raf (Homo sapiens) (P15056 whole entry): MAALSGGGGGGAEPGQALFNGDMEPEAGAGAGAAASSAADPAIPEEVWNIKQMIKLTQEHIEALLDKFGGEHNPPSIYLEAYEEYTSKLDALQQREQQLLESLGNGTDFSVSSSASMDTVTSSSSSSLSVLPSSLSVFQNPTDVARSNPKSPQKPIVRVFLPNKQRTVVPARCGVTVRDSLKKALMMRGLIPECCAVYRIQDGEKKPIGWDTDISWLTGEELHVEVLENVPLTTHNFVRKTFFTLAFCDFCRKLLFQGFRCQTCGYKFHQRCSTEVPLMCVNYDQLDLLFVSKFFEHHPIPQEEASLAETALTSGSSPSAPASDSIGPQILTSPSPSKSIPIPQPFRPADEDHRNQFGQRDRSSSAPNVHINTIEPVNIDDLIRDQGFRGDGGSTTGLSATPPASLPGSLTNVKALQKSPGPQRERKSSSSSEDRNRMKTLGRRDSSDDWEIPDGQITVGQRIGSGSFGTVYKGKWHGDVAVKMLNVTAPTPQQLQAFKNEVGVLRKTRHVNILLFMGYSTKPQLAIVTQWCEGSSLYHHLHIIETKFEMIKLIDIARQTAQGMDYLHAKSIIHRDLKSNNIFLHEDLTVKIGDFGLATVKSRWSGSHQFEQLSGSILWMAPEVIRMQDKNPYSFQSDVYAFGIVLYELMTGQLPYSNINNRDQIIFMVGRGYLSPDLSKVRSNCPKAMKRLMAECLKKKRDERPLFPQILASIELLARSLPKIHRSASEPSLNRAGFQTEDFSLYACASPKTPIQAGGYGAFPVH

## O=C(CCSC(=S)NCc1cccnc1)c1c[nH]c2ncccc12
Pyruvate kinase PKM [1]
  %max: 113%
NCI-H1299
  IC50: 3680 nM
HCT-116
  IC50: 3090 nM
A-375 [2]
  IC50: 1030 nM

## O=C(CCSC(=S)NCc1cccnc1)c1cn(C2CCC2)c2ncccc12
Pyruvate kinase PKM [3]; read-out: AC50
  AC50: 3930 nM
Pyruvate kinase PKM [1]
  %max: 93%
NCI-H1299
  IC50: 4200 nM
HCT-116
  IC50: 3520 nM
A-375 [2]
  IC50: 1340 nM

## O=C(CCSC(=S)NCc1cccnc1)c1cn(C2CC2)c2ncccc12
Pyruvate kinase PKM [3]; read-out: AC50
  AC50: 4560 nM
Pyruvate kinase PKM [1]
  %max: 42%
NCI-H1299
  IC50: 9510 nM
HCT-116
  IC50: 840 nM
A-375 [2]
  IC50: 210 nM

## O=C(CCSC(=S)NCc1cccnc1)c1c(-c2ccccc2)nn2ncccc12
Pyruvate kinase PKM [3]; read-out: AC50
  AC50: 450 nM
Pyruvate kinase PKM [1]
  %max: 148%
NCI-H1299
  IC50: > 10000 nM
HCT-116
  IC50: 9080 nM
A-375 [2]
  IC50: 2770 nM

## O=C(CCSC(=S)NCc1cccnc1)c1cnn2ccccc12
Pyruvate kinase PKM [3]; read-out: AC50
  AC50: > 20000 nM
Pyruvate kinase PKM [1]
  %max: 23%

## O=C(CCSC(=S)NCc1cccnc1)c1cn(CC(F)F)c2ncccc12
Pyruvate kinase PKM [3]; read-out: AC50
  AC50: 2670 nM
Pyruvate kinase PKM [1]
  %max: 149%
NCI-H1299
  IC50: 2280 nM
HCT-116
  IC50: 710 nM
A-375 [2]
  IC50: 280 nM
[4]
  IC50: > 20000 nM
C2C12
  IC50: > 20000 nM
[5]
  cytotoxicity at 72 h, 20 µM: 46%
[6]
  inhibition: 41%
A-375 [7]
  Activity: Active
Homo sapiens
  inhibition: Dose-dependent effect
Pyruvate kinase PKM [8]
  Activity: Active
A-375 [9]
  Activity: Dose-dependent effect
A-375 [10]
  Activity: Dose-dependent effect
A-375 [11]
  Activity: Dose-dependent effect
A-375 [12]
  inhibition: Active
A-375 [13]
  Activity: Dose-dependent effect
[14]
  cytotoxicity at 72 h, 20 µM: 10%
A-375 [15]
  Activity: Active
A-375 [16]
  Activity: Dose-dependent effect
A-375 [17]
  Activity: 86.39%
A-375 [18]
  Activity: 3.95%
A-375 [19]
  Activity: 8.09%
A-375 [20]
  Activity: 1.57%
A-375 [21]
  Activity: 76.9%
A-375 [22]
  Activity: 14.01%
A-375 [23]
  Activity: 6.98%
A-375 [24]
  Activity: 2.11%
A-375 [25]
  Activity: 67.24%
A-375 [26]
  Activity: 18.55%
A-375 [27]
  Activity: 9.76%
A-375 [28]
  Activity: 4.45%
[29]
  Activity: Non-Toxic

## O=C(CCSC(=S)NCc1cccnc1)c1c[nH]c2ncc(-c3ccc(Cl)cc3)cc12
Pyruvate kinase PKM [3]; read-out: AC50
  AC50: > 20000 nM
Pyruvate kinase PKM [1]
  %max: inactive

## O=C(CCSC(=S)NCc1cccnc1)c1c[nH]c2nccc(C3CC3)c12
Pyruvate kinase PKM [3]
  AC50: Not Active
Pyruvate kinase PKM [1]
  %max: inactive

## O=C(CCSC(=S)NCc1cccnc1)c1c[nH]c2nccc(-c3ccccc3)c12
Pyruvate kinase PKM [3]; read-out: AC50
  AC50: 2170 nM
Pyruvate kinase PKM [1]
  %max: 28%

## Cn1cc(C(=O)CCSC(=S)NCc2cccnc2)c2cccnc21
Pyruvate kinase PKM [3]; read-out: AC50
  AC50: 4350 nM
Pyruvate kinase PKM [1]
  %max: 114%
NCI-H1299
  IC50: 2090 nM
HCT-116
  IC50: 940 nM
A-375 [2]
  IC50: 290 nM
